Reference: ChEMBL document CHEMBL4257459, “Synergistic antifungal effect of cyclized chalcone derivatives and fluconazole against Candida albicans” (2017)
Values after ≈ are worked out from the molar mass of the structure shown.

Key:
[1] = test system: Candida albicans; assay: Antifungal activity against fluconazole resistant Candida albicans A171 by CLSI protocol based broth microdilution method; type: functional
Method in brief: (§1)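 Broth microdilution per CLSI M27-A3 against clinical C. albicans isolates. Strains sub-cultured at least twice on Tryptone Soya Agar, 37 °C, 48 h. Compounds dissolved in DMSO at 2000 μg mL–1 stock. Fluconazole positive control, plus culture, media and vehicle controls. Run in duplicate; MIC in μg mL–1.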

[2] = test system: Candida albicans; assay: Antifungal activity against Candida albicans ATCC 90028 by CLSI protocol based broth microdilution method; type: functional
Method in brief: (§2)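 Clinical isolates and control strain subcultured at least twice on TSA, 37 °C, 48 h. MICs by CLSI M27-A3 broth microdilution; compounds dissolved in DMSO to 2000 μg mL–1 stock. Fluconazole positive control, culture, media and DMSO vehicle controls in each run. Duplicate experiments; MIC in μg mL–1.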

[3] = test system: Candida albicans; assay: Antifungal activity against fluconazole resistant Candida albicans 167-1 in presence of fluconazole by CLSI protocol based broth microdilution method; type: functional
Method in brief: (§3)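 Checkerboard-style combination with fluconazole at a 1 : 1 ratio, over concentrations 2–4 fold below each agent's MIC alone, by CLSI broth microdilution. Fractional inhibitory concentration index calculated and interpreted as synergy (<0.5), additive (0.5–1), indifferent or antagonistic.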

[4] = test system: Candida albicans; assay: Inhibition of ABC efflux pumps in fluconazole susceptible Candida albicans 0072gr assessed as reduction in energy-dependent rhodamine 6G efflux in presence of 0.1 M glucose after 25 mins […] relative to control
[5] = test system: Candida albicans; assay: Antifungal activity against fluconazole susceptible Candida albicans 003gr in presence of fluconazole by CLSI protocol based broth microdilution method; type: functional
[6] = test system: Candida albicans; assay: Inhibition of ABC efflux pumps in fluconazole susceptible Candida albicans 002B1 assessed as reduction in energy-dependent rhodamine 6G efflux in presence of 0.1 M glucose after 25 mins […] relative to control
[7] = test system: Candida albicans; assay: Antifungal activity against fluconazole susceptible Candida albicans 004B1 in presence of fluconazole by CLSI protocol based broth microdilution method; type: functional
[8] = test system: Candida albicans; assay: Inhibition of ABC efflux pumps in fluconazole susceptible Candida albicans 0079gr assessed as reduction in energy-dependent rhodamine 6G efflux in presence of 0.1 M glucose after 25 mins by fluorescence assay relative to control
Method in brief: (§4)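 Cells grown in TSB at 37 °C for 8 h, washed, resuspended in glucose-free PBS at 1 × 10^8 cells. De-energized 45 min with 5 mM deoxyglucose plus 5 mM dinitrophenol. […] Washed, sampled 5–25 min, then 0.1 M glucose added. Absorbance 527 nm, R6G from standard curve.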

[9] = test system: Candida albicans; assay: Inhibition of ABC efflux pumps in fluconazole resistant Candida albicans 167-1 assessed as reduction in energy-dependent rhodamine 6G efflux in presence of 0.1 M glucose after 25 mins […] relative to control
[10] = test system: Candida albicans; assay: Antifungal activity against fluconazole resistant Candida albicans 167-1 by CLSI protocol based broth microdilution method; type: functional; method in brief: as §1
[11] = test system: Candida albicans; assay: Inhibition of ABC efflux pumps in fluconazole susceptible Candida albicans 004gr assessed as reduction in energy-dependent rhodamine 6G efflux in presence of 0.1 M glucose after 25 mins by fluorescence assay relative to control; method in brief: as §4
[12] = test system: Candida albicans; assay: Inhibition of ABC efflux pumps in fluconazole resistant Candida albicans 167-2 assessed as reduction in energy-dependent rhodamine 6G efflux in presence of 0.1 M glucose after 25 mins […] relative to control
[13] = test system: Candida albicans; assay: Antifungal activity against fluconazole resistant Candida albicans 167-2 in presence of fluconazole by CLSI protocol based broth microdilution method; type: functional; method in brief: as §3
[14] = test system: Candida albicans; assay: Antifungal activity against fluconazole susceptible Candida albicans 0072gr by CLSI protocol based broth microdilution method; type: functional; method in brief: as §2
[15] = test system: Candida albicans; assay: Inhibition of ergosterol biosynthesis in fluconazole susceptible Candida albicans ATCC 90028 at 0.5 to 1 times MIC relative to control; type: functional
Method in brief: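 ATCC90028 grown in 50 ml TSB with MIC and ½ MIC of compound; untreated and 8 μg mL–1 fluconazole controls. Sterols extracted by alcoholic KOH method and spectrophotometrically scanned; ergosterol % calculated from A281.5 and A230 (E values 290 and 518) with dilution factor, per pellet weight.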

[16] = test system: Candida albicans; assay: Inhibition of ABC efflux pumps in fluconazole resistant Candida albicans A171 assessed as reduction in energy-dependent rhodamine 6G efflux in presence of 0.1 M glucose after 25 mins by fluorescence assay relative to control; method in brief: as §4
[17] = test system: Candida albicans; assay: Antifungal activity against fluconazole susceptible Candida albicans 003gr by CLSI protocol based broth microdilution method; type: functional; method in brief: as §2
[18] = test system: Candida albicans; assay: Antifungal activity against fluconazole susceptible Candida albicans 004gr by CLSI protocol based broth microdilution method; type: functional; method in brief: as §2
[19] = test system: Candida albicans; assay: Antifungal activity against fluconazole resistant Candida albicans 167-2 by CLSI protocol based broth microdilution method; type: functional; method in brief: as §1
[20] = test system: Candida albicans; assay: Antifungal activity against fluconazole susceptible Candida albicans 002B1 by CLSI protocol based broth microdilution method; type: functional; method in brief: as §2
[21] = test system: Candida albicans; assay: Inhibition of ABC efflux pumps in fluconazole susceptible Candida albicans 003gr assessed as reduction in energy-dependent rhodamine 6G efflux in presence of 0.1 M glucose after 25 mins […] relative to control
[22] = test system: Candida albicans; assay: Antifungal activity against fluconazole susceptible Candida albicans 0079gr in presence of fluconazole by CLSI protocol based broth microdilution method; type: functional
[23] = test system: Candida albicans; assay: Antifungal activity against fluconazole susceptible Candida albicans 004gr in presence of fluconazole by CLSI protocol based broth microdilution method; type: functional
[24] = test system: Candida albicans; assay: Inhibition of ergosterol biosynthesis in fluconazole resistant Candida albicans A171 at 0.5 to 1 times MIC relative to control; type: functional
Method in brief: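 Total sterols quantified by alcoholic KOH extraction in cells grown in 50 ml TSB with compounds at MIC and ½ MIC; untreated and 8 μg mL–1 fluconazole controls. Spectral scan; ergosterol content from A281.5 and A230 absorbances, dilution factor and pellet weight, correcting for 24(28) DHE.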

[25] = test system: Candida albicans; assay: Antifungal activity against fluconazole susceptible Candida albicans 002B1 in presence of fluconazole by CLSI protocol based broth microdilution method; type: functional
[26] = test system: Candida albicans; assay: Antifungal activity against fluconazole susceptible Candida albicans 0072gr in presence of fluconazole by CLSI protocol based broth microdilution method; type: functional
[27] = test system: Candida albicans; assay: Inhibition of ABC efflux pumps in fluconazole susceptible Candida albicans 004B1 assessed as reduction in energy-dependent rhodamine 6G efflux in presence of 0.1 M glucose after 25 mins by fluorescence assay relative to control; method in brief: as §4
[28] = test system: Candida albicans; assay: Antifungal activity against Candida albicans ATCC 90028 in presence of fluconazole by CLSI protocol based broth microdilution method; type: functional
[29] = test system: Candida albicans; assay: Antifungal activity against fluconazole susceptible Candida albicans 004B1 by CLSI protocol based broth microdilution method; type: functional; method in brief: as §2
[30] = test system: Candida albicans; assay: Antifungal activity against fluconazole resistant Candida albicans A171 in presence of fluconazole by CLSI protocol based broth microdilution method; type: functional; method in brief: as §3
[31] = test system: Candida albicans; assay: Antifungal activity against fluconazole susceptible Candida albicans 0079gr by CLSI protocol based broth microdilution method; type: functional; method in brief: as §2

Structure (SMILES): O=C(/C=C/c1ccccc1)c1ccccc1 [CHALCONE]
- MIC [1]: 31 to 62 µg/mL (≈ 149 to 298 µM)
- MIC [2]: 31 to 62 µg/mL (≈ 149 to 298 µM)
- fractional inhibitory concentration index (FICI) [3]: 0.562 - 0.62
- inhibition [4]: < 20%
- fractional inhibitory concentration index (FICI) [5]: 0.75 - 4.38
- inhibition [6]: < 20%
- fractional inhibitory concentration index (FICI) [7]: 0.75 - 4.38
- inhibition [8]: < 20%
- inhibition [9]: < 20%
- MIC [10]: 31 to 62 µg/mL (≈ 149 to 298 µM)
- inhibition [11]: < 20%
- inhibition [12]: < 20%
- fractional inhibitory concentration index (FICI) [13]: 0.562 - 0.62
- MIC [14]: 31 to 62 µg/mL (≈ 149 to 298 µM)
- inhibition (INH) [15]: 66 - 99%
- inhibition [16]: < 20%
- MIC [17]: 31 to 62 µg/mL (≈ 149 to 298 µM)
- MIC [18]: 31 to 62 µg/mL (≈ 149 to 298 µM)
- MIC [19]: 31 to 62 µg/mL (≈ 149 to 298 µM)
- MIC [20]: 31 to 62 µg/mL (≈ 149 to 298 µM)
- inhibition [21]: < 20%
- fractional inhibitory concentration index (FICI) [22]: 0.75 - 4.38
- fractional inhibitory concentration index (FICI) [23]: 0.75 - 4.38
- inhibition (INH) [24]: 49 - 94%
- fractional inhibitory concentration index (FICI) [25]: 0.75 - 4.38
- fractional inhibitory concentration index (FICI) [26]: 0.75 - 4.38
- inhibition [27]: < 20%
- fractional inhibitory concentration index (FICI) [28]: 0.75 - 4.38
- MIC [29]: 31 to 62 µg/mL (≈ 149 to 298 µM)
- fractional inhibitory concentration index (FICI) [30]: 0.562 - 0.62
- MIC [31]: 31 to 62 µg/mL (≈ 149 to 298 µM)

Structure (SMILES): c1ccc(C2=NOC(c3ccccc3)C2)cc1 (stereo not drawn)
- MIC [1]: 16 to 31 µg/mL (≈ 71.7 to 139 µM)
- MIC [2]: 4 to 31 µg/mL (≈ 17.9 to 139 µM)
- fractional inhibitory concentration index (FICI) [3]: 0.531 - 0.56
- inhibition [4]: < 20%
- fractional inhibitory concentration index (FICI) [5]: 0.75 - 2
- inhibition [6]: < 20%
- fractional inhibitory concentration index (FICI) [7]: 0.75 - 2
- inhibition [8]: < 20%
- inhibition [9]: < 20%
- MIC [10]: 16 to 31 µg/mL (≈ 71.7 to 139 µM)
- inhibition [11]: < 20%
- inhibition [12]: < 20%
- fractional inhibitory concentration index (FICI) [13]: 0.531 - 0.56
- MIC [14]: 4 to 31 µg/mL (≈ 17.9 to 139 µM)
- inhibition (INH) [15]: 66 - 99%
- inhibition [16]: < 20%
- MIC [17]: 4 to 31 µg/mL (≈ 17.9 to 139 µM)
- MIC [18]: 4 to 31 µg/mL (≈ 17.9 to 139 µM)
- MIC [19]: 16 to 31 µg/mL (≈ 71.7 to 139 µM)
- MIC [20]: 4 to 31 µg/mL (≈ 17.9 to 139 µM)
- inhibition [21]: < 20%
- fractional inhibitory concentration index (FICI) [22]: 0.75 - 2
- fractional inhibitory concentration index (FICI) [23]: 0.75 - 2
- inhibition (INH) [24]: 49 - 94%
- fractional inhibitory concentration index (FICI) [25]: 0.75 - 2
- fractional inhibitory concentration index (FICI) [26]: 0.75 - 2
- inhibition [27]: < 20%
- fractional inhibitory concentration index (FICI) [28]: 0.75 - 2
- MIC [29]: 4 to 31 µg/mL (≈ 17.9 to 139 µM)
- fractional inhibitory concentration index (FICI) [30]: 0.531 - 0.56
- MIC [31]: 4 to 31 µg/mL (≈ 17.9 to 139 µM)

Structure (SMILES): O=C1NC(c2ccccc2)=CC(c2ccccc2)N1 (stereo not drawn)
- MIC [1]: 8 to 16 µg/mL (≈ 32 to 63.9 µM)
- MIC [2]: 1 to 8 µg/mL (≈ 4 to 32 µM)
- fractional inhibitory concentration index (FICI) [3]: 0.129 - 0.27
- inhibition [4]: < 20%
- fractional inhibitory concentration index (FICI) [5]: 0.31 - 1.5
- inhibition [6]: < 20%
- fractional inhibitory concentration index (FICI) [7]: 0.31 - 1.5
- inhibition [8]: < 20%
- inhibition [9]: < 20%
- MIC [10]: 8 to 16 µg/mL (≈ 32 to 63.9 µM)
- inhibition [11]: < 20%
- inhibition [12]: < 20%
- fractional inhibitory concentration index (FICI) [13]: 0.129 - 0.27
- MIC [14]: 1 to 8 µg/mL (≈ 4 to 32 µM)
- inhibition (INH) [15]: 66 - 99%
- inhibition [16]: < 20%
- MIC [17]: 1 to 8 µg/mL (≈ 4 to 32 µM)
- MIC [18]: 1 to 8 µg/mL (≈ 4 to 32 µM)
- MIC [19]: 8 to 16 µg/mL (≈ 32 to 63.9 µM)
- MIC [20]: 1 to 8 µg/mL (≈ 4 to 32 µM)
- inhibition [21]: < 20%
- fractional inhibitory concentration index (FICI) [22]: 0.31 - 1.5
- fractional inhibitory concentration index (FICI) [23]: 0.31 - 1.5
- inhibition (INH) [24]: 49 - 94%
- fractional inhibitory concentration index (FICI) [25]: 0.31 - 1.5
- fractional inhibitory concentration index (FICI) [26]: 0.31 - 1.5
- inhibition [27]: < 20%
- fractional inhibitory concentration index (FICI) [28]: 0.31 - 1.5
- MIC [29]: 1 to 8 µg/mL (≈ 4 to 32 µM)
- fractional inhibitory concentration index (FICI) [30]: 0.129 - 0.27
- MIC [31]: 1 to 8 µg/mL (≈ 4 to 32 µM)
